Source: ChEMBL document CHEMBL1141362, “Synthesis and solid-phase purification of anthranilic sulfonamides as CCK-2 ligands” (Bioorg Med Chem Lett, 2007)
pKi: −log10 of the molar value.

Tests used:
[1] = Metabolic stability in human liver microsomes after 30 mins; assay type: ADME, Microsome; conditions: read-out: Stability
Method in brief: (§1)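 Compound incubated with human or rat liver microsomes to assess stability toward CYP450 oxidation. The read-out is percent of parent compound remaining after 30 min.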

[2] = Metabolic stability in rat liver microsomes after 30 mins; assay type: ADME, Microsome; conditions: read-out: Stability; method in brief: as §1
[3] = target: T1, Gastrin/cholecystokinin type B receptor (Homo sapiens, UniProt P32239); assay: Displacement of [125I]CCK-8S from CCK2 receptor
T1 sequence (P32239 whole entry): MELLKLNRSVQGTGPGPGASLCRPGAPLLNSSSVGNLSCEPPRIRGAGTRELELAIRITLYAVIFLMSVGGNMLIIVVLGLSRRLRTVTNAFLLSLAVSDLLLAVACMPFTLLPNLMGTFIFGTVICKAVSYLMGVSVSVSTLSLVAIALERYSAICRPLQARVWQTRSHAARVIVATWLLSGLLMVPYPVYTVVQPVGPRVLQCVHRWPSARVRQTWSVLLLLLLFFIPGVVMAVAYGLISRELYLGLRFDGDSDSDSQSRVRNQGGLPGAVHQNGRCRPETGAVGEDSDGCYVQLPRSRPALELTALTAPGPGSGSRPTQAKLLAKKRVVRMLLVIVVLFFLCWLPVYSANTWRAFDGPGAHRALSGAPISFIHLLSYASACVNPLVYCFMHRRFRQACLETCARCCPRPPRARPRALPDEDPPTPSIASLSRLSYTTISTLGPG
Method in brief: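 Apparent antagonist equilibrium dissociation constant, reported as its negative logarithm, derived by the Cheng–Prusoff method from the concentration displacing 50% of 125I-CCK-8S (pIC50). Values are ±0.3 log units unless stated otherwise.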

[4] = target: T2, Cholecystokinin receptor type A (Homo sapiens, UniProt P32238); assay: Binding affinity to CCK1 receptor
T2 sequence (P32238 whole entry): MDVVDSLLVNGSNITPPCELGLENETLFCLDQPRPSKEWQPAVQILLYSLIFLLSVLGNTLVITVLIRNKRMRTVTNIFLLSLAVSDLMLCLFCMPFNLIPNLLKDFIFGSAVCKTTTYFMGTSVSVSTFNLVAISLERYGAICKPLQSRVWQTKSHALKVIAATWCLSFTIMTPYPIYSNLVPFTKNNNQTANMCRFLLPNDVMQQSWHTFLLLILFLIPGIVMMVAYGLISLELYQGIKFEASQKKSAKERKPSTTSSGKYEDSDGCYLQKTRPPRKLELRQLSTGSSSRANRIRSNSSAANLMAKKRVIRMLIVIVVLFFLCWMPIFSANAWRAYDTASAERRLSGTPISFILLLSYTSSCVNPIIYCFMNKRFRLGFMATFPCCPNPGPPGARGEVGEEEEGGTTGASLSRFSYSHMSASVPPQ

| SMILES | remaining at 0.5 h [1] | remaining at 0.5 h [2] | pKi [3] | pKi [4] |
| --- | --- | --- | --- | --- |
| O=C(c1ccc(Br)cc1NS(=O)(=O)c1cccc2nsnc12)N1CCCCC1 | 0% | 29% | – | – |
| O=C(NCc1ccc(S(=O)(=O)Nc2cc(Br)ccc2C(=O)N2CCCCC2)s1)c1ccccc1 | 0% | 0% | 5.20 | – |
| COC(=O)c1sc(C(F)(F)F)c(-c2ccccc2)c1S(=O)(=O)Nc1cc(Br)ccc1C(=O)N1CCCCC1 | 0% | 0% | 5.10 | – |
| CSc1nccc(-c2ccc(S(=O)(=O)Nc3cc(Br)ccc3C(=O)N3CCCCC3)s2)n1 | 63% | 39% | 5.50 | – |
| N#Cc1cccc(S(=O)(=O)Nc2cc(Br)ccc2C(=O)N2CCCCC2)c1 | 7% | 100% | 5.30 | – |
| Cc1nnc(-c2cccc(S(=O)(=O)Nc3cc(Br)ccc3C(=O)N3CCCCC3)c2)o1 | 0% | 66% | 5.10 | – |
| Cc1nc(-c2ccc(S(=O)(=O)Nc3cc(Br)ccc3C(=O)N3CCCCC3)s2)cs1 | 5% | 47% | 5.40 | – |
| O=C(c1cc(Cl)ccc1NS(=O)(=O)c1cccc2nsnc12)N1CCCCC1 | – | – | – | < 5.00 |
| O=C(c1ccc(Br)cc1NS(=O)(=O)c1ccc2nsnc2c1)N1CCCCC1 | 13% | 23% | 5.30 | – |
| O=C(c1ccc(Br)cc1NS(=O)(=O)c1csc2ccccc12)N1CCCCC1 | 23% | 19% | 5.50 | – |
| COC(=O)c1cc(S(=O)(=O)Nc2cc(Br)ccc2C(=O)N2CCCCC2)oc1C | 10% | 100% | 5.30 | – |
| COC(=O)c1csc(S(=O)(=O)Nc2cc(Br)ccc2C(=O)N2CCCCC2)c1OC | 0% | 0% | 5.30 | – |
| O=C(c1ccc(Br)cc1NS(=O)(=O)c1ccc(-c2cc(C(F)(F)F)on2)s1)N1CCCCC1 | 89% | 87% | 5.30 | – |
| Cc1c(S(=O)(=O)Nc2cc(Br)ccc2C(=O)N2CCCCC2)cnn1-c1ccccc1 | 85% | 30% | 5.10 | – |

Continued, values first:

| remaining at 0.5 h [1] | remaining at 0.5 h [2] | pKi [3] | pKi [4] | SMILES |
| --- | --- | --- | --- | --- |
| 0% | 11% | 6.30 | – | COC(=O)c1c(C)oc(C)c1S(=O)(=O)Nc1cc(Br)ccc1C(=O)N1CCCCC1 |
| 77% | 78% | 6.30 | – | O=C(c1ccc(Br)cc1NS(=O)(=O)c1c(F)cccc1F)N1CCCCC1 |
| 44% | 49% | 6.20 | – | O=C(c1ccc(Br)cc1NS(=O)(=O)c1ccc(C(F)(F)F)cc1Cl)N1CCCCC1 |
| 2% | 68% | 6.10 | – | O=C(c1ccc(Br)cc1NS(=O)(=O)c1sc(Cl)cc1Br)N1CCCCC1 |
| 3% | 25% | 5.70 | – | Cc1ccc(S(=O)(=O)Nc2cc(Br)ccc2C(=O)N2CCCCC2)cc1[N+](=O)[O-] |
| 7% | 100% | 5.80 | – | O=C(c1ccc(Br)cc1NS(=O)(=O)c1c(Cl)nc2sccn12)N1CCCCC1 |
| 41% | 9% | 5.60 | – | O=C(c1ccc(Br)cc1NS(=O)(=O)c1ccc2c(c1)OCCCO2)N1CCCCC1 |
| 3% | 37% | 5.80 | – | COC(=O)c1sccc1S(=O)(=O)Nc1cc(Br)ccc1C(=O)N1CCCCC1 |
